Screens as filed in PubChem BioAssay.
The list is not random: actives were taken first. Their share in the collection is about 4.2%.
TAAR1 ag: agonists of human TAAR1; activation, % at 3 µM; AID 624467; hit rate 0.99% among 360,000; Q96RJ0; CHO RD-HGA16 TAAR1, Fluo-8 calcium fluorescence; vehicle wells 0%, saturating PEA agonist 100%;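 active = activation above the mean activation of all test compounds in the run plus 3 SD, cut at about 38% in these data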
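test system = CHO RD-HGA16 cells carrying human TAAR1 plus Gα16 | schedule = 17-24 h seeding, 75 min 37 °C dye, 30 min RT | compound dosing = 3 µM single concentration | control set = DMSO and PEA EC100 | replicates = n 1 | signal = Fluo-8 fluorescence, 5 s baseline then 140 s kinetic read | measure = percent activation vs PEA EC100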
OX1R antag-1: human HCRTR1 antagonism. inhibition, % at 5 µM. O43613. hit rate 0.43% among 330,000. CHO/OX1R cells, Fluo-8 calcium fluorescence, orexin A;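 active = inhibition above its plate's threshold, mean inhibition of all tested compounds on the plate plus 3 SD, cut at about 37% in these data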;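 also: 0% = orexin A challenge wells and 100% = SB-334867-A antagonist wells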
Target sequence (O43613 whole entry, looked up): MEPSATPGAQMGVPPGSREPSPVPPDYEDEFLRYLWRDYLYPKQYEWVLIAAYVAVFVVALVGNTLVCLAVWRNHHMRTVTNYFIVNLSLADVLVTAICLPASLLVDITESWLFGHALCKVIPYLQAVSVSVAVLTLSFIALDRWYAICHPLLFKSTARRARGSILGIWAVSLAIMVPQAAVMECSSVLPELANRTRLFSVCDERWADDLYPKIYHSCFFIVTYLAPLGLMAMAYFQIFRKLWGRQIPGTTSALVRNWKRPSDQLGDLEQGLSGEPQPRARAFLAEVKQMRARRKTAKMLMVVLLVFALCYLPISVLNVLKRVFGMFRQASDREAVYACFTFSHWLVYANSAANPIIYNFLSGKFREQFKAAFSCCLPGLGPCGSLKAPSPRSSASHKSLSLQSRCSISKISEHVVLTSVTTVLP
TAAR1 antagonist: antagonists of human TAAR1 | inhibition, % at 3 µM | Q96RJ0 | CHO RD-HGA16 TAAR1, Fluo-8 calcium fluorescence, antagonist | hit rate 1.5% among 360,000;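 active = inhibition above a per-plate cutoff, the mean inhibition of test compounds on that plate plus 3 SD, cut at about 49% in these data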;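 also: 0% = DMSO plus EC80 beta-PEA response and 100% = DMSO alone without agonist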
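System: RD-HGA16 CHO cells with stable hTAAR1 and Gα16 | Probe or stimulus: EC80 β-phenethylamine stimulus | Dosing: 3 µM, single point | Times: Dye loading 75 min at 37 °C, then 30 min room temperature | Measured by: Fluo-8 calcium-sensitive fluorescence | Read-out basis: % inhibition of agonist calcium response | Replicates: n of 1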
OX1R antag-2: blocks the human orexin 1 receptor | inhibition, % at 6.6 µM | hit rate 1.8% among 330,000 | OX1R-expressing cells, FRET antagonist read-out; in the data active = inhibition mostly above about 38%, no sharp cut-off; inactive = mostly below about 40%;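 also: 0% = agonist challenge alone and 100% = reference antagonist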
CHO parental Ca: counter-screen: ATP calcium response change in parental CHO cells | parental CHO-K1, ATP-induced calcium, Fluo-8 fluorescence | inhibition, % at 5.6 µM | hit rate 0.63% among 330,000 | AID 463079;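 active = inhibition above that plate's mean sample inhibition plus 3 SD, cut at about 26% in these data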;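 also: 0% = ATP-challenged DMSO wells and 100% = DMSO wells without ATP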
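Assay system: parental CHO cells; Read-out basis: percent inhibition of ATP-evoked calcium rise, normalized to controls; Benchmarks: ATP and no-ATP DMSO wells; Compound dosing: single nominal dose of 5.6 µM per compound; Signal: Fluo-8 calcium dye fluorescence; Also added: ATP as calcium-mobilizing challenge; Repeats: singlicate.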
GalR3 antagonist: blocks the human galanin receptor 3. inhibition, % at 3 µM. AID 651719. HEK293 GalR3-CNG cAMP membrane potential fluorescence; galR3 body fused to GalR1 C-terminus. hit rate 0.44% among 360,000;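 active = inhibition above the screen-wide average plus 3 SD, cut at about 13% in these data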;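 also: forskolin and galanin both at EC90 stimulate the cells; cAMP rise reported by CNG channel membrane potential dye signal; 0% = forskolin plus galanin with DMSO and 100% = forskolin alone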
The depositor's hits bear a star; nt = not tested or not shown.

SMILES | TAAR1 ag | OX1R antag-1 | TAAR1 antagonist | OX1R antag-2 | CHO parental Ca | GalR3 antagonist
CCNC(=O)C1(C)CCCN(CCOc2ccc(OC)cc2)C1 (stereo unspecified) | 2 | nt | -4 | nt | nt | -7
COc1cccc(COc2ccc3c(C)cc(=O)oc3c2)c1 | 6 | -28 | 0 | 5 | -13 | -5
CN1/C(=C/C=C(C#N)C#N)C(C)(C)c2ccccc21 | -1 | -4 | -22 | 5 | -1 | -3
COc1ccc(Cl)cc1C(=O)N(Cc1nc(-c2cccc(C)c2)no1)C(C)C | -1 | -23 | 29 | 29 | 47* | -2
CCn1c2ccccc2c2cc(CN3CCN(Cc4cc(OC)ccc4O)CC3)ccc21 | 2 | 22 | 0 | 50* | -10 | -3
CC(C)c1ccc(NC(=O)C2CC(=O)N(C(C)C)C2)cc1 (stereo unspecified) | 9 | -6 | 0 | 27 | 1 | -8
COc1ccc(C)cc1NC(=O)C(=O)NNC(=O)COc1ccc(Cl)cc1 | 11 | 28 | -16 | 19 | 35* | -3
CCC1(c2ccccc2)NC(=O)N(CC(=O)Nc2ccccc2N2CCCC2)C1=O (stereo unspecified) | 39* | -3 | 3 | 17 | -1 | -4
C#CCOc1c(/C=C\c2nc(O)c([N+](=O)[O-])c(=O)[nH]2)cc(Br)cc1OC | 1 | 1 | -18 | 53* | 2 | -12
CCN(CC)C(=O)c1cccc(NC(=O)c2cc(-c3ccccn3)nc3ccccc23)c1 | 17 | -7 | 49* | 8 | -15 | -5
Cc1c(OCC(=O)NCCCN2CCCC2=O)ccc2c3c(c(=O)oc12)CCC3 | -1 | -19 | -6 | 17 | -18 | 3
CC[C@@]1(O)C(=O)OCc2c1cc1n(c2=O)Cc2cc3c(N)cccc3nc2-1 | 0 | -11 | -18 | 52 | -3 | -6
CN(C)S(=O)(=O)c1ccc(/C(O)=C2/C(=O)C(=O)N(CCCN3CCOCC3)C2c2ccncc2)cc1 (stereo unspecified) | -1 | -3 | -16 | 73* | 8 | -4
c1cnc2ncc3sccc3c2c1 | 6 | -3 | 7 | 8 | 46* | -2
O=[N+]([O-])c1cc(-c2ncccn2)cs1 | 2 | 4 | -14 | 51* | -1 | -3
Cc1ccc(-n2nc3c(=O)n(CCCC(=O)NCc4ccccc4C)nc(C)c3c2C)cc1 | -2 | -35 | -30 | 11 | -28 | 5
CC(C)c1c(C(=O)N/N=C/c2cccc3ccccc23)nnn1-c1nonc1N | 1 | 1 | 6 | 13 | 10 | -3
O=C(O)CCn1c2ccccc2c2nc3ccccc3nc21 | 7 | -8 | 5 | 49* | -4 | -5
O=C(N[C@H](Cc1ccccc1)C(=O)N1CCN(C(=O)N2CCOCC2)CC1)[C@H]1O[C@@H](n2ccc(=O)[nH]c2=O)[C@H](O)[C@@H]1O | 2 | nt | -7 | nt | nt | -8
O=C(Nc1ccc(Cl)cc1)C1C2CCC3C(CCC21)C3(Cl)Cl (stereo unspecified) | 4 | nt | 56* | nt | nt | -3
O=Cc1ccc(OCC(=O)NC(=O)NC2CCCCC2)cc1 | 4 | -14 | 8 | 38 | -1 | -2
CCN(CC)c1ccc(/C=C/c2nc3ccccc3s2)cc1 | nt | 28 | nt | 14 | -3 | nt
COc1ccc(/C=C(\NC(=O)/C=C/c2ccco2)C(=O)NCCc2nc3ccccc3[nH]2)cc1 | 1 | -17 | 9 | 36 | -25 | 1
Cc1ccc(NS(=O)(=O)c2ccc(NC(=O)c3cccc(NC(=O)C(C)C)c3)cc2)cc1 | 8 | 82* | 53* | 49 | 67* | -4
CC(C)C1O/C(=N/C(=O)Nc2ccc(Cl)c(Cl)c2)NC1=O (stereo unspecified) | 31 | 38 | -28 | 11 | 44* | 2
O=C(C[n+]1cc(-c2ccccc2)n2c1CCC2)OCc1ccccc1 | 2 | 2 | -7 | 10 | 0 | -4
O=C(CCCCC(=O)NN=Cc1ccccc1O)NN=Cc1ccccc1O | 44* | nt | 54* | nt | nt | 5
CCOC(=O)c1nc(C)n(-c2ccc(Cl)cc2)n1 | 4 | -17 | 2 | 4 | -7 | -5
COc1ccc(C)c2sc(N3CCCC3)nc12 | 4 | 13 | 1 | 14 | -6 | -2
CCc1ccc(NC(=O)C2(c3ccccc3)CC2(Cl)Cl)cc1 (stereo unspecified) | 55* | 52* | 47 | 13 | 14 | -8
